From the RNAGym collection of RNA variant scans (doi:10.1126/science.aae0568) come the findings set out here.

This sample holds only a part of the variants without activity.

B1: tRNA (parent)
chain: GUUCCGUUGGCGUAAUGGUAACGCGUCUCCCUCCUAAGGAGAAGACUGCGGGUUCGAGUCCCGUACGGAACG

In this series the parent is B1. Briefly: yeast fitness relative to wild type (ratio to wild type); higher = fitter; tRNA-Arg(CCU), competitive growth, 37 C, YPD. The procedure, abridged: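 Gene amplicons from the start population and from each of six end populations were read by 100-nucleotide paired-end sequencing. Those end populations came from pooled Saccharomyces cerevisiae strains carrying tRNA-Arg(CCU) gene variants at the native locus, competed in YPD at 37°C for 24 hours. Fitness relative to wild type was worked out from changes in genotype frequencies. Genotypes needed ≥ 100 starting reads, and estimates < 0.5 were set to 0.5.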
With GUUCGGUUCGCGUAAUGGUAACGCGUCUCCCUCCUGAGGAGAAGAUUGCGGGUUCGAGUCCCGUACGGAACG [C5G G9C A36G C46U], the yeast fitness is at most 0.5.

Turning to GUUCGGUUGGCGUAAUGGUAACGCGUCUCCCUCCUAAGGAGAAGACUGCGGGUUCGAGUCCCGUAAGGUACG [C5G C66A A69U], the yeast fitness turned out to be 0.574.

Regarding GUUCGGUUCGCGUAAUGGUAACGCGUCUCCCUCCUAAGGAGAGGACUGCGGGUUCGAGUCCCGUACGGGACG [C5G G9C A43G A69G], the yeast fitness is at most 0.5.

With GUUCGAUUGGCGUAAUGGUAACGCGUCUCCCUCCUAAGGAGAAGACUGCCGGUUCGAGUCCCGUACGGAACG [C5G G6A G50C], the yeast fitness was 0.608.

With GUUCGCUUGGCGUAGUGGUAACGCGUCUCCCUCCUAAGGAGAAGACUGCGGGUUCGAGUCCUGUCCGGAACG [C5G G6C A15G C62U A65C], the yeast fitness came to 0.6.

Consider GUUCGGUUGGCGUAAUGGUAACGCGUCUCCCUCCUAAGGAGAAGACUGCGGGUUCGAGUCCCGUAAGGGCCG [C5G C66A A69G A70C], for which the yeast fitness is at most 0.5.

Consider GUUCGGUUGGCGUAAUGGUAACGCGUCUCCCUCCUAAGGAGAAGACUGCGGGUUCGAGUCGCGUACGGGACG [C5G C61G A69G], for which the yeast fitness is at most 0.5.

As for GUUCGGUUCGCGUAAUGGUUGCGGGUGUCCCUCCUAAGGAGAAGACUGCGGGUUCGAGUCCCGUACGGAACG [C5G G9C A20U A21G C24G C27G], the yeast fitness turned out to be 0.577.

As for GUUCGGUUGGCGUAAUGGUAACGCGUCUCCCUCCUAAGGAGAAGACUGAGGGUUCGAGUCCCGCACGGAACG [C5G C49A U64C], the yeast fitness worked out at 0.621.

On to GUUCGGUUCGCGCAAUGGUAGCGCGUCUCCCUCCUAAGGAGAAGACUGCGGGUUCGAGUCCCGUACGGAACG [C5G G9C U13C A21G], for which the yeast fitness is at most 0.5.

For GUUCGGUUGGCGUAAUGGUAACGCGUCUCCCUCCUAAGGAGAAGACUGCGGGUUUGAGUCCCGUACGGUACG [C5G C55U A69U], the yeast fitness is at most 0.5.

Regarding GUUCGAUUGGCGUAAUGGUAACGCGUCUGCCUCCUAAGGAGAAGACUGCGGGUUCGAGUCCCGUACGGAACG [C5G G6A C29G], the yeast fitness was determined as 0.533.

As for GUUCGGUUGGCGUAAUGGUAACGCGUCUCCCUCCUAAGGAGAAGACUGCGGGUUCGAGUCACCUACGGAACG [C5G C61A G63C], the yeast fitness was at most 0.5.

GUUCGGUUCGCGUAAUGGUUGCGGGUGUCCCUCCUAAGGAGAAGACUGCGGGUUCGAGUCCCGUACGAAACG [C5G G9C A20U A21G C24G C27G G68A]: the yeast fitness is at most 0.5.

For GUUCGGUUGGCGUAAUGGUAACGCGUCUCCCUCCUAAGGAGAAGACUGCGGGUUCGAGUCCGGAACGGAACG [C5G C62G U64A], the yeast fitness was at most 0.5.

Consider GUUCGAUUGGCGUAAUGGUAACGCGUCUCGCUCCUAAGGAGAAGACUGCGGGUUCGAGUCCCGUACGGAACG [C5G G6A C30G], for which the yeast fitness was at most 0.5.

Consider GUUCGGUUGGCGUAAUGGUAACGCGUCUCCCUCCUAAGGAGAAGAUUGCGGGUUCGCGUCCCGUACGGAACG [C5G C46U A57C], for which the yeast fitness was 0.552.

As for GUUCGAUUGGCGUAAUGGUAACGCGCCUCCCUCCUAAGGAGAAGACUGCGGAUUCGAGUCCCGUACGGAACG [C5G G6A U26C G52A], the yeast fitness was found to be 0.619.

For the variant GUUCGGUUGACGUAAUGGUAACGCGUCUCCCUUCUAAGGAGAAGACUGCGGGUUCGAGUCCCGUCCGCAACG [C5G G10A C33U A65C G68C], the yeast fitness was 0.55.

In the case of GUUCGGUUCGCGUAAUGGUAACGCGUCUCCCUCCUAAGGAGAAGACUGCGGGUUCGAGUCCCGUUCGGAACG [C5G G9C A65U], the yeast fitness turned out to be 0.555.

For the variant GUUCGGUUAGCGUAAUGGUAACGCGUGUCCCUCCUAAGGAGAAGACUGCGGGUUCGAGUCCCGUACGGAACG [C5G G9A C27G], the yeast fitness came out at 0.544.

For the variant GUUCGGUUGGCGUAAUGGUAACGCGUCUCCCUCCUAAGGAGAAGACUGCGGGUUGGAGUCCCGUCCGGAACG [C5G C55G A65C], the yeast fitness is 0.531.

In the case of GUUCGGUUGGCGUAAUGGUAACGCGUCUCCCUCCUAAGGAGAAGACUGCGGGUUCGAGUCUCGGACGGAACG [C5G C61U U64G], the yeast fitness was found to be 0.87.

GUUCGGUUGCCGUAAUGGUAACGCGUCUCCCUCCGAAGGAGAAGACUGCAGGUUUGAGUCCCGUACGGCACG [C5G G10C U35G G50A C55U A69C]: the yeast fitness worked out at 0.607.

On to GUUCGGUUCGCGUAAUGGUAACGCGUCUCCCUCCUAAGGAGAGGACUGCGGGUUCGAGUCCCGUACGGAACG [C5G G9C A43G], for which the yeast fitness turned out to be 0.667.

With GUUCGGUUCGCGUAAUGGUAACGCGUCUCCCUCCUAAGGAGAAGACUGCGGGUUCGAGUCCCGUACAGAACG [C5G G9C G67A], the yeast fitness is at most 0.5.

For GUUCGGUUGACGUAAUGGUAACGCGUCUCCCUCCUACGGAGAAGACUGCGGGUUCAAGUCCCGUACGGAACG [C5G G10A A37C G56A], the yeast fitness was 0.567.

In the case of GUUCGGUUCGCGUAAUGGUAACGCGUCUCCCUCCUAAGGUGAAGACUGCGGGUUCGAGUCCCGUAGGGAACG [C5G G9C A40U C66G], the yeast fitness was at most 0.5.

GUUCGCUUGGCGUAAUGGUAACGCGUCUCCCUCCUAACGAGAAGACUGCGGGUUCGAUUCCCGUACGGAACG [C5G G6C G38C G58U]: the yeast fitness is 0.551.

For the variant GUUCGGUUGGCGUAAUGGUAACGCGUCUCCCUCCUAAGGAGAAGACUGCGGGUUCGAGUCGCGUCCGGAACG [C5G C61G A65C], the yeast fitness is at most 0.5.

For GUUCGGUUGGCGUAAUGGUAACGCGUCUCCCUCCUAAGGAGAAGACUGCGGGUUUGAGUCCCGUACGGAACG [C5G C55U], the yeast fitness turned out to be 0.791.

Turning to GUUCGGUUGGCAUAAUGGUAAAGCGCCUCCCUGCUAAGGAGAAGACUGCGGGUUCGAGUCCCGAACCGAACG [C5G G12A C22A U26C C33G U64A G67C], the yeast fitness was at most 0.5.

Regarding GUUCGGUUGACGUAAUGGUAACGCGUCUCCCUCCUAAGGAGAAGACUGCGGGUUCGAGUCCCGUACGGAACG [C5G G10A], the yeast fitness came to 0.804.

Regarding GUUCGGUUGGCCUAAUGGUAACGCGUCUCCCUCCUAAGGAGAAGACUGUGGGUUCGAGUCCCGUCCGGAACG [C5G G12C C49U A65C], the yeast fitness stood at 0.726.

In the case of GUUCGAUUGGCGUAAUGGUAACGCGUCUCCCUCCUAAGGAGAAGACUGCGGGUUCGAGUCCCGUACGGAACG [C5G G6A], the yeast fitness came out at 0.659.

As for GUUCGGUUGGCAUAAUGGUAACGCGUCACCCUCCUAAGGAGAAGACUGCGGGUUCGAGUCCCGUGCGGAACG [C5G G12A U28A A65G], the yeast fitness came out at 0.703.

GUUCGGUUCGCGUAAUGGUAACGCGUCUCCCUCCUAAGGAGGAGACUGCGGGUUCGAGUCCCGUACGGAACG [C5G G9C A42G]: the yeast fitness was at most 0.5.
